# Target: Potassium voltage-gated channel subfamily KQT member 2 (Mus musculus) (UniProt Q9Z351)
# Assay: Ability to open cloned mKCNQ2 channel expressed in Xenopus laevis oocytes at 10 uM expressed as percent of compound-free control current at -40 mV
# Assay type: functional, cell-based
# Details: Oocyte
# In short: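 Two-electrode voltage clamp of Xenopus laevis oocytes injected with ~50 nL mKCNQ2 cRNA, kept at 17 °C in ND96 (mM: NaCl 90, KCl 1.0, CaCl2 1.0, MgCl2 1.0, HEPES 5.0, pH 7.5) with 5% horse serum and penicillin/streptomycin. Holding potential -90 mV, 10 mV steps from -80 to +40 mV. Current at -40 mV with 10 μM compound taken as % of compound-free control; mean ± SEM of ≥5 oocytes.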
# Potassium voltage-gated channel subfamily KQT member 2 (Mus musculus), sequence (Q9Z351 whole entry): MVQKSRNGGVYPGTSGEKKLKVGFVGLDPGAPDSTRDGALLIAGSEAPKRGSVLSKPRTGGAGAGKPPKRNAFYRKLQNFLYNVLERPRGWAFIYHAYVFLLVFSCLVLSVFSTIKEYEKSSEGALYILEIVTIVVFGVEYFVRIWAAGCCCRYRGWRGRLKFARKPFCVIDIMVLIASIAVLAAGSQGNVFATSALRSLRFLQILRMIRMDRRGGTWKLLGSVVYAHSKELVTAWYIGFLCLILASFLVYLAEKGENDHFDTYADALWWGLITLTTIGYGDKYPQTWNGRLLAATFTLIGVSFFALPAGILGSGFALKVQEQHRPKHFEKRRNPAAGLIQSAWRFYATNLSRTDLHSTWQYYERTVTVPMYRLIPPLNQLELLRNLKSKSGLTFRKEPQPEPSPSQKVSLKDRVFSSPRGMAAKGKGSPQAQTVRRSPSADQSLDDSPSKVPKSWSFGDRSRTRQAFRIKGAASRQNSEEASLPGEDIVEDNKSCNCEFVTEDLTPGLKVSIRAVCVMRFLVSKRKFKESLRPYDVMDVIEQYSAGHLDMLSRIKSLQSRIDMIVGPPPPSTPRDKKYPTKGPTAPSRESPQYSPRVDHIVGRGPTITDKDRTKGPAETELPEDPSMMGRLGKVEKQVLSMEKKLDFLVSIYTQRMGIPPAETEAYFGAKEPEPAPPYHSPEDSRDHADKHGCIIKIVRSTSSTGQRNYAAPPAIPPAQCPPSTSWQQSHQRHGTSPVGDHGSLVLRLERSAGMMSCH
row,KCNQ2 current at -40 mV as percent of compound-free control,SMILES
1,88%,C[C@H](NC(=O)/C=C/c1ccc(F)cc1)c1cccc(N2CCOCC2)c1
2,98%,C[C@H](NC/C=C/c1ccccc1)c1cccc(N2CCOCC2)c1
3,98%,COc1ccc(N2CCOCC2)cc1[C@H](C)NC(=O)/C=C/c1ccccc1
4,110%,C[C@H](NC(=O)/C=C/c1ccccc1)c1cccc(N2CCCOCC2)c1
5,102%,C[C@H](NC(=O)/C=C/c1cc(F)ccc1F)c1cccc(N2CCOCC2)c1
6,132%,COc1cccc(/C=C/C(=O)N[C@@H](C)c2cccc(N3CCOCC3)c2)c1
7,105%,C[C@H](NC(=O)CCc1ccccc1)c1cccc(N2CCOCC2)c1
8,124%,C[C@H](NC(=O)/C=C/c1ccc(F)cc1F)c1cccc(N2CCOCC2)c1
9,99%,COc1ccccc1/C=C/C(=O)N[C@@H](C)c1cccc(N2CCOCC2)c1
10,110%,O=C(/C=C/c1ccccc1)NCc1cccc(N2CCOCC2)c1
11,104%,C[C@H](NC(=O)/C=C/c1ccccc1)c1cccc(N2CC3CC2CO3)c1 (stereo partly specified)
12,140%,COc1ccc(/C=C/C(=O)N[C@@H](C)c2cccc(N3CCOCC3)c2)cc1
13,121%,C[C@H](NC(=O)/C=C/c1ccccc1F)c1cccc(N2CCOCC2)c1
14,127%,C[C@H](NC(=O)/C=C/c1cccc(F)c1)c1cccc(N2CCOCC2)c1
15,129%,C[C@H](NC(=O)/C=C/c1ccccc1)c1ccc(F)c(N2CCOCC2)c1
16,138%,CC1CN(c2cccc([C@H](C)NC(=O)/C=C/c3ccccc3)c2)CC(C)O1 (stereo partly specified)
17,107%,C[C@H](NC(=O)/C=C/c1ccccc1F)c1cccc(N2CCN(C)CC2)c1
18,133%,CC1CN(c2cccc([C@H](C)NC(=O)/C=C/c3ccc(F)cc3)c2)CC(C)O1 (stereo partly specified)
19,142%,C[C@H](NC(=O)/C=C/c1ccc(F)cc1)c1ccc(F)c(N2CCOCC2)c1
20,163%,C[C@H](NC(=O)/C=C/c1ccccc1)c1cccc(N2CCOCC2)c1
21,110%,C[C@H](NC(=O)/C=C/c1ccccc1)c1cccc(N(C)C)c1
22,96%,COc1ccc([C@H](C)NC(=O)/C=C/c2ccccc2)cc1N1CCOCC1
23,101%,CC1=C(C(=O)N[C@@H](C)c2cccc(N3CCOCC3)c2)Cc2ccccc21
24,72%,C[C@@H](c1cccc(N2CCOCC2)c1)N(C)C(=O)/C=C/c1ccccc1
25,96%,C[C@@H](NC(=O)/C=C/c1ccccc1)c1cccc(N2CCOCC2)c1
26,135%,CC1CN(c2cccc([C@H](C)NC(=O)/C=C/c3ccccc3F)c2)CC(C)O1 (stereo partly specified)
